ChEMBL document CHEMBL3046282, “Synthesis, insecticidal activity, crystal structure, and molecular docking studies of nitenpyram analogues with an ω-hydroxyalkyl ester arm anchored on the tetrahydropyrimidine ring” (2012)
In brackets after ≈: the same amount, converted by molar mass. Activity calls are given as the source filed them. No cut-off for these calls is given here.

Tests used:
Myzus persicae [1] = assay: Insecticidal activity against Myzus persicae (green peach aphid) assessed as mortality at 25 degC after 72 hr at 4 mg/L; assay type: functional
Myzus persicae [2] = assay: Insecticidal activity against Myzus persicae (green peach aphid) assessed as mortality at 25 degC after 72 hr at 20 mg/L; assay type: functional
Myzus persicae [3] = assay: Insecticidal activity against Myzus persicae (green peach aphid) assessed as mortality at 25 degC after 72 hr at 100 mg/L; assay type: functional
Nilaparvata lugens [4] = assay: Insecticidal activity against Nilaparvata lugens (brown planthopper) assessed as mortality at 25 degC after 72 hr at 4 mg/L; assay type: functional
Outline: (§1)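 Standard spray test with slight modification. Compounds dissolved in DMF, then serially diluted with water containing Triton X-80 (0.1 mg/L). Groups of 12 insects in glass Petri dishes sprayed with a Potter sprayer, air-dried, then held under normal rearing conditions (25±1 °C, […], 12 h light). Scored at 72 h on a 0–100 scale against a negative control, using kill count and size of live insects. Three replicates.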

Nilaparvata lugens [5] = assay: Insecticidal activity against Nilaparvata lugens (brown planthopper) assessed as mortality at 25 degC after 72 hr at 20 mg/L; assay type: functional; outline: as §1
Nilaparvata lugens [6] = assay: Insecticidal activity against Nilaparvata lugens (brown planthopper) assessed as mortality at 25 degC after 72 hr at 100 mg/L; assay type: functional; outline: as §1
Myzus persicae [7] = assay: Insecticidal activity against Myzus persicae (green peach aphid) assessed as mortality at 25 degC after 72 hr; assay type: functional
Nilaparvata lugens [8] = assay: Insecticidal activity against Nilaparvata lugens (brown planthopper) assessed as mortality at 25 degC after 72 hr; assay type: functional
[9] = Binding affinity to nicotinic acetylcholine receptor assessed as hydrogen bonding

| Compound | mortality at 4 µg/mL (Myzus persicae [1]) | mortality at 20 µg/mL (Myzus persicae [2]) | mortality at 100 µg/mL (Myzus persicae [3]) | mortality at 4 µg/mL (Nilaparvata lugens [4]) | mortality at 20 µg/mL (Nilaparvata lugens [5]) | mortality at 100 µg/mL (Nilaparvata lugens [6]) | LC100 (Myzus persicae [7]) | LC50 (Nilaparvata lugens [8]) | Activity [9] | LC50 (Myzus persicae [7]; Myzus persicae, 72 h) |
| --- | --- | --- | --- | --- | --- | --- | --- | --- | --- | --- |
| CCN(Cc1ccc(Cl)nc1)C1=C([N+](=O)[O-])CN(CCC(=O)OCCCO)CN1C | 55% | 100% | 100% | 70% | 98% | 100% |  |  |  |  |
| CCN(Cc1ccc(Cl)nc1)C1=C([N+](=O)[O-])CN(CCCC(=O)OCCO)CN1C | 10% | 100% | 100% |  | 90% | 100% |  |  |  |  |
| CCN(Cc1ccc(Cl)nc1)C1=C([N+](=O)[O-])CN(CCC(=O)OC(C)C)CN1C |  |  |  | 70% | 100% | 100% |  |  |  |  |
| CCN(Cc1ccc(Cl)nc1)C1=C([N+](=O)[O-])CN(CCCC(=O)OCCCO)CN1C |  | 92% | 100% |  | 80% | 100% |  |  |  |  |
| CCN(Cc1ccc(Cl)nc1)C1=C([N+](=O)[O-])CN(CC(=O)OCCCCO)CN1C |  | 33% | 100% |  | 30% | 95% |  |  |  |  |
| CCN(Cc1ccc(Cl)nc1)C1=C([N+](=O)[O-])CN(CCCC(=O)OCCCCO)CN1C |  | 70% | 95% |  | 78% | 100% |  |  |  |  |
| CCN(Cc1ccc(Cl)nc1)C1=C([N+](=O)[O-])CN(C(Cc2ccccc2)C(=O)OCCO)CN1C (centres undefined) |  | 15% | 90% |  | 20% | 80% |  |  |  |  |
| CCN(Cc1ccc(Cl)nc1)/C(=C/[N+](=O)[O-])NC [NITENPYRAM] | 100% | 100% | 100% | 100% | 100% | 100% | 0.129 mg/L |  |  |  |
| CCN(Cc1ccc(Cl)nc1)C1=C([N+](=O)[O-])CN(CCCC(=O)OCCCCCCO)CN1C |  | 10% | 88% |  | 10% | 90% |  |  |  |  |
| CCN(Cc1ccc(Cl)nc1)C1=C([N+](=O)[O-])CN(CCC(=O)OCCCCCCO)CN1C |  | 33% | 95% |  | 25% | 90% |  |  |  |  |
| CCN(Cc1ccc(Cl)nc1)C1=C([N+](=O)[O-])CN(CCCC(=O)OCCCCCO)CN1C |  | 25% | 95% |  | 15% | 98% |  |  |  |  |
| CCN(Cc1ccc(Cl)nc1)C1=C([N+](=O)[O-])CN(C(C(=O)OCCO)c2ccc(Cl)cc2)CN1C (centres undefined) |  | 25% | 95% |  | 25% | 95% |  |  |  |  |
| CCC(C)C(C(=O)OCCO)N1CC([N+](=O)[O-])=C(N(CC)Cc2ccc(Cl)nc2)N(C)C1 (single isomer, unassigned; (+)) | 30% | 95% | 100% | 35% | 95% | 100% |  |  |  |  |
| CCN(Cc1ccc(Cl)nc1)C1=C([N+](=O)[O-])CN(CCC(=O)OCCCCO)CN1C |  | 83% | 100% |  | 80% | 100% |  |  |  |  |
| CCN(Cc1ccc(Cl)nc1)C1=C([N+](=O)[O-])CN(C(CC(C)C)C(=O)OC)CN1C (centres undefined) |  |  |  | 50% | 100% | 100% |  | 0.216 µg/mL (≈ 0.491 µM) |  |  |
| CCN(Cc1ccc(Cl)nc1)C1=C([N+](=O)[O-])CN(C(CC(C)C)C(=O)OCCO)CN1C (centres undefined) | 100% | 100% | 100% | 95% | 100% | 100% |  | 0.17 µg/mL (≈ 0.362 µM) | Active | 0.17 µg/mL (≈ 0.362 µM) |
| CCN(Cc1ccc(Cl)nc1)C1=C([N+](=O)[O-])CN(CC(=O)OCCO)CN1C |  | 58% | 100% |  | 50% | 100% |  |  |  |  |
| CCN(Cc1ccc(Cl)nc1)C1=C([N+](=O)[O-])CN(C(Cc2ccc(O)cc2)C(=O)OCCO)CN1C (single isomer, unassigned; (+)) |  | 10% | 85% |  | 15% | 80% |  |  |  |  |
| CCCOC(=O)CCN1CC([N+](=O)[O-])=C(N(CC)Cc2ccc(Cl)nc2)N(C)C1 |  |  |  | 75% | 100% | 100% |  |  |  |  |
| CCN(Cc1ccc(Cl)nc1)C1=C([N+](=O)[O-])CN(CC(=O)OCCCO)CN1C |  | 50% | 100% |  | 45% | 100% |  |  |  |  |
| CCN(Cc1ccc(Cl)nc1)C1=C([N+](=O)[O-])CN(CC(=O)OCCCCCCO)CN1C |  | 10% | 95% |  | 15% | 90% |  |  |  |  |
| CCN(Cc1ccc(Cl)nc1)C1=C([N+](=O)[O-])CN(CCC(=O)OCCCCCO)CN1C |  | 50% | 98% |  | 40% | 100% |  |  |  |  |
| CCN(Cc1ccc(Cl)nc1)C1=C([N+](=O)[O-])CN(CCC(=O)OCCO)CN1C | 100% | 100% | 100% | 100% | 100% | 100% |  | 0.154 µg/mL (≈ 0.36 µM) | Active |  |
| CCN(Cc1ccc(Cl)nc1)C1=C([N+](=O)[O-])CN(CC(=O)OCCCCCO)CN1C |  | 25% | 100% |  | 23% | 90% |  |  |  |  |
| CCN(Cc1ccc(Cl)nc1)C1=C([N+](=O)[O-])CN(C(C)C(=O)OCCO)CN1C (single isomer, unassigned; (+)) |  | 40% | 100% |  | 45% | 95% |  |  |  |  |
| CCN(Cc1ccc(Cl)nc1)C1=C([N+](=O)[O-])CN(C(C(=O)OCCO)C(C)C)CN1C (centres undefined) |  | 58% | 100% |  | 65% | 95% |  |  |  |  |
